We go through 97 compounds from ChEMBL document CHEMBL4513216, “Probing the Open Global Health Chemical Diversity Library for Multistage-Active Starting Points for Next-Generation Antimalarials” (ACS Infect Dis, 2020).

The structures appear in SMILES notation.

The nature of this series: Toxicity liver stage against HepG2, at 10uM. Type of series: cell-based. The arrangement: test concentration 10 uM, cell line HepG2-A16-CD81EGFP. The note with it: human, HepG2-A16-CD81EGFP cells; read-out: INHIBITION
The method in brief: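 Uninfected HepG2-A16-CD81EGFP cells, 3 × 10^3 per well, 1536-well, plated on prespotted compound at 10 μM final, parasite-free screening media added to match infected plates; puromycin 10 μM positive, DMSO 0.5% negative; run in parallel with 48 h PbLuc assay at 37 °C, 5% CO2; viability by CellTiter-Glo luminescence, normalized to controls.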
For the compound `CCS(=O)(=O)c1ccc2oc([C@H]3CCN(Cc4ccccc4)C3)nc2c1`, the cytotoxicity at 10 µM turned out to be 4.03%.
In the case of `CN(CCc1ccccn1)C(=O)c1cnn(-c2ccccc2F)c1N`, the cytotoxicity at 10 µM is -4.85%.
As for `Cc1csc2cc(C(=O)NC3CC3)cnc12`, the cytotoxicity at 10 µM is -0.697%.
On to `O=C(CC1CCCC1)NCCS(=O)(=O)N1CCN(c2ncccn2)CC1`, for which the cytotoxicity at 10 µM was -1%.
The figure for `O=C(CCO)N1C[C@H]2CN(c3ccccc3)C(=O)[C@H]2C1` is 1.35%; for `CNC(=O)c1nc2c(s1)CCN(C(=O)c1cccc(OC)c1)CC2` it is 9.84%.
In the case of `Cc1nc(CN2C(=O)C[C@@H]3[C@@H]2CCN3S(C)(=O)=O)cs1`, the cytotoxicity at 10 µM was -131%.
With `N#Cc1cccc(N2CCCC3(C2)CN(c2nncs2)CCO3)c1` (configuration not stated), the cytotoxicity at 10 µM amounted to 0.922%.
For `Cc1ccc(Cl)cc1NC(=O)Cn1cc(C(=O)O)ccc1=O`, the cytotoxicity at 10 µM is -1.45%.
As for `COC(C)C(=O)N(CC(N)=O)Cc1cccc(Oc2ccccc2)c1` (configuration not stated), the cytotoxicity at 10 µM was 1.46%.
Regarding `CS(=O)(=O)N1CCN(C(=O)CCC2CCCO2)CC1` (configuration not stated), the cytotoxicity at 10 µM stood at 0.815%.
With `COCc1ccccc1NC(=O)CCNC(=O)c1ccoc1`, the cytotoxicity at 10 µM was -3.94%.
To `CC(CNC(=O)c1ccco1)N1CCc2sccc2C1` (configuration not stated) belongs 0.107%; to `CN(Cc1nc2ccccc2[nH]1)C(=O)CN(C)c1ccc(Cl)cn1`, -2.66%.
As to `NC(=O)CSc1ccccc1NCc1nc(Cc2ccccc2)no1`, the cytotoxicity at 10 µM came to 7.04%.
On to `Cc1cc(CNC(=O)NCC(O)c2cccc(F)c2)no1` (configuration not stated), for which the cytotoxicity at 10 µM was 3.1%.
With `COC1CCN(c2ccc(F)cc2CN(C)C(=O)c2cc[nH]n2)CC1`, the cytotoxicity at 10 µM is -4.32%.
As to `COCCSCC(=O)NCc1ccc(N(C)C)cc1`, the cytotoxicity at 10 µM amounted to 19%.
Consider `CCc1ccc(S(=O)(=O)Nc2ccn(CC(=O)OC)n2)cc1`, for which the cytotoxicity at 10 µM came out at 7.22%.
`CCOCCNC1(c2ccc(Cl)cc2)CCOCC1`: the cytotoxicity at 10 µM was -3.75%.
For the compound `CCC(C)NC(=O)c1cncc(Br)c1` (configuration not stated), the cytotoxicity at 10 µM stood at 1.24%.
For the compound `O=C(CS(=O)(=O)c1ncccc1Cl)NC1CCCc2ccccc21` (configuration not stated), the cytotoxicity at 10 µM is -7.69%.
`N#Cc1cnc(NC2CCN(C(=O)C3CCCCC3)CC2)c(Cl)c1`: the cytotoxicity at 10 µM was -3.75%.
In the case of `CCCOCC(=O)Nc1ncc(I)cc1C`, the cytotoxicity at 10 µM came out at 1.46%.
The figure for `O=C(NCC(O)c1ccc(F)cc1F)c1ccccc1` (configuration not stated) is 4.15%; for `Cc1cccc(C(=O)NCC(O)c2ccc(F)cc2F)c1` (configuration not stated) it is 6.27%; for `CCC(C)NC(=O)c1ccc(CNC(=O)COC)cc1` (configuration not stated) it is 10.7%.
The figure for `Cc1nn(C)c(N2CCOCC2)c1CNC1CCS(=O)(=O)C1` (configuration not stated) is -3.99%; for `CC(C)c1cc(C(=O)NCc2nc(-c3ccc(F)cc3)n[nH]2)n[nH]1` it is -1.75%; for `CC(Cn1ccnc1)NS(=O)(=O)c1ccc(F)c(Cl)c1` (configuration not stated) it is 9.25%.
With `N#Cc1ccnc(N2CCN(CC(O)c3ccccc3)CC2)c1` (configuration not stated), the cytotoxicity at 10 µM stood at 0.587%.
To `O=C(c1ccn(-c2cccc(F)c2)n1)N1CCN(CC2CC2)CC1` belongs -7.54%; to `Cc1ccc(S(=O)(=O)NC2CCC(=O)NC2)cc1Br` (configuration not stated), -2.38%; to `Cc1cc(NC(=O)c2ccc(Br)cc2F)n(C)n1`, 3.42%.
For `Cc1ccc(C(=O)Nc2ccc(N(C)C)cn2)n1C`, the cytotoxicity at 10 µM was -2.48%.
Turning to `CCN(CC)C(=O)CN(C)CCn1nc2ccccn2c1=O`, the cytotoxicity at 10 µM is -149%.
`COCCOCC(=O)Nc1ccc(C)cc1Cl`: the cytotoxicity at 10 µM turned out to be 1.85%.
On to `Fc1ccc(C2CCCN2Cc2nnnn2C2CC2)cc1` (configuration not stated), for which the cytotoxicity at 10 µM worked out at 15.5%.
With `CC(C)N(CCC#N)C(=O)c1cnc(-c2ccc3c(c2)OCO3)s1`, the cytotoxicity at 10 µM worked out at 0.247%.
To `Cc1cc(N(C)C)nc(N2CCN(C(C)c3nc(C)no3)CC2)n1` (configuration not stated) belongs 2.33%.
Consider `COc1cc(C)nc(N2CCN(C(C)c3nc(C)no3)CC2)n1` (configuration not stated), for which the cytotoxicity at 10 µM is 3.55%.
For `O=S(=O)(NCCN1CC=CC1)c1ccc(Cl)cc1`, the cytotoxicity at 10 µM was -6.04%.
To `CS(=O)(=O)CCOCCNc1ccc(C#N)cc1F` belongs -3.34%.
For the compound `O=C(NCC1CCOC1)c1csc(Cc2ccccc2)n1` (configuration not stated), the cytotoxicity at 10 µM is -118%.
As for `O=C(CCc1ccccn1)N1CCSC2(CCCCC2)C1`, the cytotoxicity at 10 µM came to 0.547%.
To `CN(C)c1ccc(NC(=O)NCc2cccs2)cn1` belongs -1.15%; to `O=C(c1cc(F)ccc1O)N1CCN(C2CCSC2)CC1` (configuration not stated), 0.773%.
For the compound `Cc1ccc(NC(=O)CS(=O)(=O)NC2CCC(C)CC2)nc1` (configuration not stated), the cytotoxicity at 10 µM is -9.24%.
Take `CCCn1nc(-c2nc(COc3ccccc3)no2)ccc1=O`: the cytotoxicity at 10 µM is -2.74%.
With `Cn1ccc2c(-c3cc(N4CCCCC4)ncn3)ccnc21`, the cytotoxicity at 10 µM was -3.46%.
In the case of `COCCCN1CCCC2(CCN(S(=O)(=O)c3cccnc3)C2)C1=O` (configuration not stated), the cytotoxicity at 10 µM worked out at 8.21%.
With `O=C(C1CC1)N1CCc2[nH]cnc2C12CCN(C1CCOCC1)CC2`, the cytotoxicity at 10 µM was -1.16%.
With `Cc1c(-c2nnc(SCC(=O)O)n2C(C)c2ccccc2)cnn1C` (configuration not stated), the cytotoxicity at 10 µM is -5.43%.
To `CCN1CCN(C[C@@H]2CN(c3ncc(Cl)cc3F)C[C@@H]2CO)CC1` belongs -7.06%; to `COc1ccccc1OCc1cc(C(=O)N2CCC(NC(C)=O)C2)n[nH]1` (configuration not stated), -4.26%.
Turning to `COc1ccc(-c2ccc(C(=O)N3CCOCC3CC(N)=O)o2)cc1` (configuration not stated), the cytotoxicity at 10 µM was found to be 3.16%.
Consider `CCCc1nc(C)cc(N2CCC3(CCC(=O)N(CCO)C3)CC2)n1`, for which the cytotoxicity at 10 µM was -6.71%.
On to `O=C(CN1CCCC1c1nc(-c2ccccn2)no1)N1CCOCC1` (configuration not stated), for which the cytotoxicity at 10 µM is 6.08%.
Take `CCc1nn(C)c(Cl)c1CN1CCC2(C1)CN(C)C(=O)O2` (configuration not stated): the cytotoxicity at 10 µM was 1.95%.
For the compound `CC1(C)OC(=O)N(CC(=O)N2CCC(c3ccccc3F)C2)C1=O` (configuration not stated), the cytotoxicity at 10 µM was 0.189%.
As to `CCN(Cc1cccc(C(=O)Nc2ncc(C)s2)c1)[C@H]1COC[C@@H]1O`, the cytotoxicity at 10 µM is -2.61%.
Take `CCO[C@H]1CN(C)C[C@@H]1NC(=O)c1c[nH]nc1C1CCCCC1`: the cytotoxicity at 10 µM is -5.56%.
On to `Nc1cccc(-c2cccc3ccnn23)n1`, for which the cytotoxicity at 10 µM is -5.74%.
Consider `O=c1c2cccc(F)c2ncn1CCN1CCNCC1`, for which the cytotoxicity at 10 µM was -0.812%.
As to `Cc1nc(NCC23CCCN2CCC3)cc(C2CCCNC2)n1` (configuration not stated), the cytotoxicity at 10 µM was 7.54%.
In the case of `COc1ncccc1-c1nc(-c2ccccn2)nn1C1CCN(C)CC1`, the cytotoxicity at 10 µM was -4.52%.
The figure for `COc1ccc(F)c(-c2cc(NCCO)nc(N)n2)c1` is -1.21%; for `CCN(CC)C(CNS(=O)(=O)NCc1ccccc1)c1ccco1` (configuration not stated) it is 1.53%; for `Cc1nc(C(C)NC(=O)COc2ccc(F)cc2)n[nH]1` (configuration not stated) it is 6.39%.
On to `O=C1O[C@@H]2CN(CCc3ccccc3)C[C@@H]2N1CCCN1CCOCC1`, for which the cytotoxicity at 10 µM was -3.2%.
As for `Cc1cc(C)c(C(=O)N2CCOCC2c2c(C)nn(C)c2C)o1` (configuration not stated), the cytotoxicity at 10 µM was -2.48%.
The figure for `CC(C)(C)c1ncc(C(=O)NCCNC(=O)c2cccs2)s1` is -1.56%.
To `COc1c(CNCCNC(=O)c2cccs2)c(C)nn1C` belongs -0.373%; to `CCOc1cc(C)nc(N2CCN(C(=O)Cn3cc(C)cn3)CC2)n1`, -5.43%; to `CS(=O)(=O)NC1CCCN(C(=O)COCc2ccccc2)C1` (configuration not stated), -5.28%.
To `CN(CC(=O)N1CCCCC1Cn1cccn1)C1CC1` (configuration not stated) belongs -3.45%; to `CN(CC(=O)NCc1cccnc1N1CCCCC1)C(=O)c1cccs1`, -14.8%; to `CCn1cnnc1CNC(=O)N1CCC(CN2CCCCCC2)CC1`, -8.57%.
Take `O=C(c1cccc(F)c1)N1CCCN(Cc2cscn2)CC1`: the cytotoxicity at 10 µM is -3.13%.
With `Cc1cnn(CC2CCCN2C(=O)c2ccc(F)cc2Cl)c1` (configuration not stated), the cytotoxicity at 10 µM came out at 2.99%.
Consider `c1cnn(CC2CN(CC3CCCCC3)CCO2)c1` (configuration not stated), for which the cytotoxicity at 10 µM was -7.85%.
To `CC(C)Oc1ccc(C(=O)N2CCC(Nc3cccnn3)CC2)cn1` belongs -31%.
`CN(C)c1cc(CNC(=O)c2n[nH]c(=O)c3ccccc23)ccn1`: the cytotoxicity at 10 µM was -3.79%.
Take `CN(C)CCNC(=O)c1sc2ccccc2c1C1CCC(CN)CC1` (configuration not stated): the cytotoxicity at 10 µM is -15.3%.
To `CN(Cc1ccco1)C1CCC12CCN(C(=O)c1ccco1)CC2` (configuration not stated) belongs -10.9%; to `COCc1cnc2n1CCN(C1CCCC1)C2C` (configuration not stated), 9.13%.
In the case of `CN(C)[C@@H]1CN(C(=O)c2ccc(C#N)cc2)[C@@H]2CCCO[C@H]12`, the cytotoxicity at 10 µM was -146%.
The figure for `O=C1[C@H]2CN(Cc3ccc(F)cc3)C[C@H]2CN1c1cncnc1` is -2.32%; for `Cc1cccc(NC(=O)C2CCc3ccccc3N2)c1` (configuration not stated) it is -5.92%; for `Cc1noc(C)c1CN1CCO[C@H]2[C@H](Oc3ccccn3)CC[C@@H]21` it is -6.69%.
`CC(C)N1[C@H](CN2CCCC2)C[C@@H]2CN(Cc3ccoc3)CC[C@@H]21`: the cytotoxicity at 10 µM was -157%.
For the compound `COc1c(CNC2(c3noc(C)n3)CCC2)c(C)nn1C`, the cytotoxicity at 10 µM came to 4.2%.
With `Cc1ccc2c(n1)N(CCn1cccn1)CCN(S(C)(=O)=O)C2`, the cytotoxicity at 10 µM was 13.5%.
The figure for `CCc1cnc(N2C[C@@H](NC(=O)c3cscn3)[C@H]3COC[C@H]32)nc1` is -127%; for `O=C(c1cnc2ccccc2c1)N1CCC2(CCN2c2ncccn2)C1` (configuration not stated) it is -122%.
To `COc1ccccc1CN1CC[C@]2(C[C@@H](OC)CO2)C1` belongs -5.35%; to `CN(C)CCn1c2c(ccc1=O)CCN(C(=O)c1ccoc1)CC2`, 6.2%.
